Consider three molecules from paper PMC2760637 (Journal of molecular recognition : JMR, 2009).

Assay [1] concerns classical pathway of complement activation. Nature of the assay: Complement inhibition assay. The format is biochemical. The method in brief: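 Classical-pathway activation was triggered by antigen–antibody complexes formed on the ELISA plate: an albumin-coated plate bound by a polyclonal anti-ovalbumin antibody. C3b deposited in the presence of the test peptide was detected by ELISA. Percent inhibition was plotted against peptide concentration and fitted to a logistic dose-response function to derive IC50.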

Assay [2] concerns the target complement C3 (Homo sapiens) (UniProt P01024). Nature of the assay: ITC. The settings on record: cited from earlier work.
Assay [3] has as its target complement C3 (Homo sapiens), P01024. Nature of the assay: ITC. The settings on record: Y4 is O-methyl-Tyr, N-acetyl, C-amide, disulfide C2-C12.

*1 amine or outer side, *2 acyl side, *3 side chain or, on linkers, in order; H or OH if unused. Bridges are numbered along the chain shown (N, C = ends). [ ]: non-standard residue; d: D form. Tyr(OMe) = O-methyl-tyrosine, COc1ccc(C[C@H](N[*:1])C(=O)[*:2])cc1

The Kd is the free concentration of one partner at which half of the binding sites on the other are occupied at equilibrium, for simple one-to-one binding.

Take “Ac-ICV(1MeW)QisoDWGAHRCT [4(1MeW)6(isoD)]”: the “inhibitory activity (in words)” value in assay [1] (listed as 4(1MeW)6isoD) is given as “lacked inhibitory activity”; in assay [1] (listed as 6isoD), “complete loss of activity”.

Take compstatin 4(5MeW): the Kd in assay [2] is 120 nM.

B1: compstatin 4MeY (peptide)
chain: Ac-ICV[Tyr(OMe)]QDWGAHRCT-NH2
modifications: disulfide 2-12
SMILES: CC[C@H](C)[C@H](NC(C)=O)C(=O)N[C@H]1CSSC[C@@H](C(=O)N[C@H](C(N)=O)[C@@H](C)O)NC(=O)[C@H](CCCNC(=N)N)NC(=O)[C@H](Cc2c[nH]cn2)NC(=O)[C@H](C)NC(=O)CNC(=O)[C@H](Cc2c[nH]c3ccccc23)NC(=O)[C@H](CC(=O)O)NC(=O)[C@H](CCC(N)=O)NC(=O)[C@H](Cc2ccc(OC)cc2)NC(=O)[C@H](C(C)C)NC1=O
The molecule B1 gave a Kd in assay [3] of 115 nM.
